The record followed here is ChEMBL document CHEMBL3745659, “Synthesis and Characterization of 4,11-Diaminoanthra[2,3-b]furan-5,10-diones: Tumor Cell Apoptosis through tNOX-Modulated NAD(+)/NADH Ratio and SIRT1” (J Med Chem, 2015).

Active and inactive are the calls of the source. No cut-off for these calls is given here.

Assay [1] deals with AGS. Nature of the assay: Induction of apoptosis in human AGS cells assessed as late apoptotic cells at 0.05 uM after 24 hrs by annexin V-FITC staining-based flow cytometric analysis (Rvb=0.3%). It counts as functional. The essentials: (§1)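 AGS cells exposed to compound for 24 h; Annexin V-FITC staining and flow cytometry used to give percentage of apoptotic cells; mean ± S.E. from at least three independent experiments.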

Assay [2] deals with AGS. Nature of the assay: Induction of apoptosis in human AGS cells assessed as late apoptotic cells at 0.1 uM after 24 hrs by annexin V-FITC staining-based flow cytometric analysis (Rvb=0.3%). It counts as functional. In outline: as §1
Assay [3] deals with DNA topoisomerase 2-alpha (Homo sapiens) (UniProt P11388). Nature of the assay: Inhibition of Top2 (unknown origin)-mediated relaxation of pBR322 DNA at 0.1 to 2.5 uM incubated for 30 mins by ethidium bromide staining-based gel electrophoresis assay.
Assay [4] relates to AGS. Nature of the assay: […] in human AGS cells assessed as downregulation of beta-catenin after 24 hrs by Western blot analysis. The class given is functional, cell-based. For orientation: A western blot detects proteins with antibodies after separation by electrophoresis.
Assay [5] concerns AGS. Nature of the assay: Induction of apoptosis in human AGS cells assessed as viable cells at 0.05 uM after 24 hrs by annexin V-FITC staining-based flow cytometric analysis (Rvb=91.5%). It counts as functional. Conditions: read-out: Activity. The essentials:
as §1
On the technique in general: A flow cytometer gives signals particle by particle.

In assay [6] the test system is AGS. Kind of assay: Induction of apoptosis in human AGS cells assessed as early apoptotic cells at 1 uM after 24 hrs by annexin V-FITC staining-based flow cytometric analysis (Rvb=7.2%). It counts as functional. In outline:
as §1

For assay [7], the system named is AGS. Nature of the assay: Induction of apoptosis in human AGS cells assessed as early apoptotic cells at 0.1 uM after 24 hrs by annexin V-FITC staining-based flow cytometric analysis (Rvb=7.2%). It counts as functional. In outline:
as §1

Assay [8] concerns the target T1, NAD-dependent protein deacetylase sirtuin-1 (Homo sapiens) (UniProt Q96EB6).
T1 sequence (whole entry): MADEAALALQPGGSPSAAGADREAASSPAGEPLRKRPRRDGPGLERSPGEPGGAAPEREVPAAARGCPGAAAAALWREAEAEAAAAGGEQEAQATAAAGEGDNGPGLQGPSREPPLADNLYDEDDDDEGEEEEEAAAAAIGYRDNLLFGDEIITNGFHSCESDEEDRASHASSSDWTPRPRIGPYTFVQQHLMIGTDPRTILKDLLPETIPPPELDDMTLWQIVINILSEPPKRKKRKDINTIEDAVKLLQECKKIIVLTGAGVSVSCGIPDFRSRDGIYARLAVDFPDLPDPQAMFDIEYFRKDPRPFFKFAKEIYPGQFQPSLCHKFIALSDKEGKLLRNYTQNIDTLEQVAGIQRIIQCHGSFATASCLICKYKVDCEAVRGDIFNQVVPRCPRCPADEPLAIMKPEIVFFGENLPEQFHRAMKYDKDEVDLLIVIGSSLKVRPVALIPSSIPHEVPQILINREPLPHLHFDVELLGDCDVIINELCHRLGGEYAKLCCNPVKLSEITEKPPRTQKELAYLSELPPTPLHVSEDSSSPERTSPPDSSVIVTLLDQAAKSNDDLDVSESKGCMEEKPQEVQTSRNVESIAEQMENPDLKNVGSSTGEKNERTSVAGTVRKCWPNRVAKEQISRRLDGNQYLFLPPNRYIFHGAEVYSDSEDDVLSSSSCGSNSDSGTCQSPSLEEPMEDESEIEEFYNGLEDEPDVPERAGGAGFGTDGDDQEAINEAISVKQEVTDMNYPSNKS
Kind of assay: Inhibition of human recombinant SIRT1 deacetylase activity using Arg-His-Lys-Lys(epsilon-acetyl)-AMC as substrate at 5 uM incubated for 45 mins by fluorescence analysis.

For assay [9], the system named is AGS. Nature of the assay: Induction of apoptosis in human AGS cells assessed as viable cells at 1 uM after 24 hrs by annexin V-FITC staining-based flow cytometric analysis (Rvb=91.5%). The class given is functional. Conditions: read-out: Activity. In outline:
as §1

The subject of assay [10] is AGS. Kind of assay: […] in human AGS cells assessed as upregulation of E-Cad after 24 hrs by Western blot analysis. It counts as functional, cell-based.
Assay [11] deals with AGS. Kind of assay: Induction of apoptosis in human AGS cells assessed as early apoptotic cells at 0.05 uM after 24 hrs by annexin V-FITC staining-based flow cytometric analysis (Rvb=7.2%). The class given is functional. In outline:
as §1

Assay [12] is described as follows: Antiproliferative activity against mouse NIH/3T3 cells after 48 hrs by cell impedance based study. Conditions: NIH3T3, 48 h.
The subject of assay [13] is AGS. Nature of the assay: Downregulation of tNOX protein level in human AGS cells at 0.1 to 0.5 uM after 24 hrs by Western blot analysis. The class given is functional, cell-based.
For assay [14], the system named is AGS. Kind of assay: […] in human AGS cells assessed as downregulation of N-Cad after 24 hrs by Western blot analysis. The class given is functional, cell-based.
A further assay relates to MRC5. Nature of the assay: Antiproliferative activity against human MRC5 cells after 72 hrs by cell impedance based study. To be noted: MRC5, 72 h.

Sequence of DNA topoisomerase 2-alpha (Homo sapiens) (P11388 whole entry): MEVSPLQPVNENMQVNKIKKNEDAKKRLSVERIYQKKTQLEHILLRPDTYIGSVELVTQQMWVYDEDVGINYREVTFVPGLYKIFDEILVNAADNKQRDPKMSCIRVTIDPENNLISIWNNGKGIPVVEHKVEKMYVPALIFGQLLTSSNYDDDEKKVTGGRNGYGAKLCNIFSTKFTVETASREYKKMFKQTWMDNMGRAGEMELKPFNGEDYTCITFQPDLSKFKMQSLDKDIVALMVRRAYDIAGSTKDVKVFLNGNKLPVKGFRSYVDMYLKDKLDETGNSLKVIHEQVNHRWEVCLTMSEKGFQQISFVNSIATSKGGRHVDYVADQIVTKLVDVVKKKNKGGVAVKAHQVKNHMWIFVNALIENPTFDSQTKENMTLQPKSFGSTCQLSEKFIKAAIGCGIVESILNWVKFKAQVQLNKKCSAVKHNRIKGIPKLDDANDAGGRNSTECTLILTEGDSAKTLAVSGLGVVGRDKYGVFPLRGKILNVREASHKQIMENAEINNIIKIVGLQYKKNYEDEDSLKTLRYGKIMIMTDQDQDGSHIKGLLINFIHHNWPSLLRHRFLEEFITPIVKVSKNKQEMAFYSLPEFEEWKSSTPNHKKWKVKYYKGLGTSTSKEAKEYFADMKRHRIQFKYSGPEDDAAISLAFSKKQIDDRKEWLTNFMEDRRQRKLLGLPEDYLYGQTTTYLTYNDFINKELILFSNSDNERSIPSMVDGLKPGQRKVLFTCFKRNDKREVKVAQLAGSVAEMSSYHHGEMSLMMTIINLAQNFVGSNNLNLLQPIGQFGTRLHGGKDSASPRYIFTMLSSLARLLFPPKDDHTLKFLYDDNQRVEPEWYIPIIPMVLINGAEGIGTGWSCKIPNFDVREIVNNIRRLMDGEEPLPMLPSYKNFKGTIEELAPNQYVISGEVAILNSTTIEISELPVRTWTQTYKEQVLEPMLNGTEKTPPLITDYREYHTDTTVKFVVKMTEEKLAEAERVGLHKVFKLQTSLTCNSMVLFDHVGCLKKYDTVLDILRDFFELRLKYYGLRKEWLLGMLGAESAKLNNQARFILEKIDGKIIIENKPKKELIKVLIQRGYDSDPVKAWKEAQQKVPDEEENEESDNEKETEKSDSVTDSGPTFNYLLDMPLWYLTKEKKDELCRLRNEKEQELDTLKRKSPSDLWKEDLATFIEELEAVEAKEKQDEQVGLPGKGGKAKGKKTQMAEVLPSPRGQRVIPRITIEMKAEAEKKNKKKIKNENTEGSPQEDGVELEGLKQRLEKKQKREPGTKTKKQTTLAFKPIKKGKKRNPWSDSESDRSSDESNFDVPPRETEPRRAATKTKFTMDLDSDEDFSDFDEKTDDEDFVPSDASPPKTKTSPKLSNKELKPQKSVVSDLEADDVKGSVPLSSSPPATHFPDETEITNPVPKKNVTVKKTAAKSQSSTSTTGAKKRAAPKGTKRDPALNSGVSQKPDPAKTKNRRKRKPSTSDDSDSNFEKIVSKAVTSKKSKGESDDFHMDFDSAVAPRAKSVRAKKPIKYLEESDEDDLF

Broadly, the IC50 is the concentration at which inhibition is half-maximal. The low end stands for greater potency in that assay, the high end for weaker potency in that assay. Consider `CNCCNc1c2c(c(NCCNC)c3occc13)C(=O)c1ccccc1C2=O`, for which the Activity in the assay with AGS [1] is 0.7%; in the assay on AGS [2] it was 1.5%; with AGS [6], 21.6%; in the assay with AGS [7] it was 25.1%; in the assay with AGS [11] it was 13%. For the same compound, the inhibition result in assay [3] and in [8] was “Active” throughout. For the same compound, the outcome in the assay with AGS [4], with AGS [10], in the assay on AGS [13] and in the assay with AGS [14] was Active. Further, in the assay with AGS [5], the viability at 0.05 µM was 78.9%. In addition, the viability at 1 µM in the assay with AGS [9] came to 61.6%. The IC50 in assay [12] came out at 230 nM; in the assay with MRC5, 780 nM.
